Read-outs that look alike come from different tables or passages of the source.
Tests used:
[1] = standard NCA analysis; cited from earlier work
[2] = 20 mg repeated, fed, NCA, cited from earlier work
[3] = test system: plasma protein (mainly albumin); details: binds mainly to albumin; cited from earlier work
[4] = cited from earlier work
[5] = healthy Japanese adult males, NCA; cited from earlier work
[6] = test system: hyperuricemia including gout; details: pediatric patients weighing <40 kg and ≥40 kg; cited from earlier work
[7] = cited from earlier work; remark: listed apart in the source
[8] = Integrated PopPK analysis; format: in vivo, human (Japanese pediatric patients and adult population)
How it was run: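 Plasma concentrations (2611 samples, 142 Japanese subjects) were pooled from six oral-dosing studies: pediatric patients aged 6–18 y on once-daily doses for 52 weeks, healthy adult males, and fed adults with normal, mild or moderately impaired renal function. Assays were LC–MS/MS (LLOQ 0.5 ng/mL) or HPLC (LLOQ 4 ng/mL). Points with |CWRES| >6 were excluded. Model: linear two-compartment, first-order absorption with lag and first-order elimination. Covariate selection was forward (p<.05) then backward (p<.01), with condition number ≤1000. Evaluation used bootstrap and pc-VPC.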

[9] = Post hoc estimates of steady-state PK parameters from the PopPK final model; format: in vivo, human (Japanese pediatric patients and adult population); details: for CLss/F (apparent total body clearance at steady state) / Dose‐normalized AUCτ,ss / Dose‐normalized C max,ss: fed, mean ± SD
How it was run: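 Steady-state parameters were derived by post hoc estimation from the final PopPK model, assuming each study's dose given once daily to fed subjects. Pediatric estimates used the original maintenance doses: 20 mg for <40 kg and 40 mg for ≥40 kg. CL/F was also expressed per body weight. Outputs were CLss/F, Cmax,ss and AUCτ,ss, compared with the adult population.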

[10] = mild dysfunction group (CLCr-based)
[11] = moderate renal dysfunction group (CLCr-based)
[12] = fed vs fasted, present PopPK analysis
[13] = final PopPK model, fixed effect
[14] = adult population (n = 113), 10–160 mg once daily
[15] = pediatric patients <40 kg (n = 10), 20 mg once daily
[16] = pediatric patients weighing <40 kg vs adult population
[17] = pediatric patients weighing ≥40 kg vs adult population
[18] = pediatric patients ≥40 kg (n = 19), 40 mg once daily

Cc1nc(-c2ccc(OCC(C)C)c(C#N)c2)sc1C(=O)O [febuxostat]
Effect of sex on PK [1]: no notable effect
Increase of AUCτ,ss vs normal renal function group [2, 10]: 52.5%
Steady‐state plasma C max,ss vs normal renal function group [2, 10]: did not differ noticeably
Increase of AUCτ,ss vs normal renal function group [2, 11]: 67.6%
Increase of C max,ss vs normal renal function group [2, 11]: 25.5%
Plasma protein binding rate [3]: approximately 99%
Eliminated as unchanged drug through the urine [4]: < 5%
AUCinf lower in the fed group than in the fasted group [5]: 18%
C max lower in the fed group than in the fasted group [5]: 28%
Efficacy in pediatric patients compared with adults [6]: as effective
Tolerability in pediatric patients compared with adults [6]: well tolerated
Solubility (in words) [7]: poorly soluble
Between-subject variability of CL/F, CV (%) ([8]; CV = SQRT(EXP(ω^2)–1) × 100): 26.2%
Between-subject variability of Ka, CV (%) ([8]; CV = SQRT(EXP(ω^2)–1) × 100): 306.3%
Between-subject variability of Q/F, CV (%) ([8]; CV = SQRT(EXP(ω^2)–1) × 100): 71.3%
Between-subject variability of V2/F, CV (%) ([8]; CV = SQRT(EXP(ω^2)–1) × 100): 25.7%
Between-subject variability of V3/F, CV (%) ([8]; CV = SQRT(EXP(ω^2)–1) × 100): 54.4%
Residual variability, CV (%) ([8]; CV = σ × 100): 36.9%
ALAG1, Bootstrap Median ([8]; bootstrap, 1000 simulations): 0.438 h
ALAG1, Bootstrap parameter estimate Mean ± SE ([8]; bootstrap, 1000 simulations): 0.441 ± 0.0210 h
CL/F, Bootstrap Median ([8]; bootstrap, 1000 simulations): 6.52 L/h
CL/F, Bootstrap parameter estimate Mean ± SE ([8]; bootstrap, 1000 simulations): 6.52 ± 0.197 L/h
CLEGFR, Bootstrap Median ([8]; bootstrap, 1000 simulations): 0.326
CLEGFR, Bootstrap parameter estimate Mean ± SE ([8]; bootstrap, 1000 simulations): 0.326 ± 0.0586
CLWGT, Bootstrap Median ([8]; bootstrap, 1000 simulations): 0.580
CLWGT, Bootstrap parameter estimate Mean ± SE ([8]; bootstrap, 1000 simulations): 0.589 ± 0.130
F1 (FED), Bootstrap Median ([8]; bootstrap, 1000 simulations): 0.839
F1 (FED), Bootstrap parameter estimate Mean ± SE ([8]; bootstrap, 1000 simulations): 0.838 ± 0.0274
Ka, Bootstrap Median ([8]; bootstrap, 1000 simulations): 3.51 h⁻¹
Ka, Bootstrap parameter estimate Mean ± SE ([8]; bootstrap, 1000 simulations): 4.24 ± 2.78 h⁻¹
Q/F, Bootstrap Median ([8]; bootstrap, 1000 simulations): 1.79 L/h
Q/F, Bootstrap parameter estimate Mean ± SE ([8]; bootstrap, 1000 simulations): 1.78 ± 0.127 L/h
V2/F, Bootstrap Median ([8]; bootstrap, 1000 simulations): 19.4 L
V2/F, Bootstrap parameter estimate Mean ± SE ([8]; bootstrap, 1000 simulations): 19.4 ± 0.792 L
V3/F, Bootstrap Median ([8]; bootstrap, 1000 simulations): 15.6 L
V3/F, Bootstrap parameter estimate Mean ± SE ([8]; bootstrap, 1000 simulations): 15.5 ± 0.822 L
σ ^2, Bootstrap Median ([8]; bootstrap, 1000 simulations): 0.135
σ ^2, Bootstrap parameter estimate Mean ± SE ([8]; bootstrap, 1000 simulations): 0.135 ± 0.00823
ω Ka ^2, Bootstrap Median ([8]; bootstrap, 1000 simulations): 2.37
ω Ka ^2, Bootstrap parameter estimate Mean ± SE ([8]; bootstrap, 1000 simulations): 2.60 ± 0.908
ω Q/F ^2, Bootstrap Median ([8]; bootstrap, 1000 simulations): 0.409
ω Q/F ^2, Bootstrap parameter estimate Mean ± SE ([8]; bootstrap, 1000 simulations): 0.414 ± 0.0686
ω Q/F‐V3/F ^2, Bootstrap Median ([8]; bootstrap, 1000 simulations): 0.302
ω Q/F‐V3/F ^2, Bootstrap parameter estimate Mean ± SE ([8]; bootstrap, 1000 simulations): 0.304 ± 0.0507
ω V2/F ^2, Bootstrap Median ([8]; bootstrap, 1000 simulations): 0.0633
ω V2/F ^2, Bootstrap parameter estimate Mean ± SE ([8]; bootstrap, 1000 simulations): 0.0648 ± 0.0188
ω V3/F ^2, Bootstrap Median ([8]; bootstrap, 1000 simulations): 0.251
ω V3/F ^2, Bootstrap parameter estimate Mean ± SE ([8]; bootstrap, 1000 simulations): 0.254 ± 0.0511
Reduction of AUCτ,ss in the fed group [8, 12]: 16.2%
Reduction of C max,ss in the fed group [8, 12]: 16.2%
Reduction of relative bioavailability in the fed group [8, 12]: 16.2%
σ ^2 (exponential error), residual variability, Estimate ([8]; final PopPK model): 0.136
ω CL/F‐V2/F ^2 (covariance, correlation variability), Estimate ([8]; final PopPK model): 0.0483
ω Ka ^2 (between-subject variability), Estimate ([8]; final PopPK model): 2.34
ω Q/F ^2 (between-subject variability), Estimate ([8]; final PopPK model): 0.411
ω Q/F‐V3/F ^2 (covariance, correlation variability), Estimate ([8]; final PopPK model): 0.307
ω V2/F ^2 (between-subject variability), Estimate ([8]; final PopPK model): 0.0638
ω V3/F ^2 (between-subject variability), Estimate ([8]; final PopPK model): 0.259
ω CL/F ^2 (between-subject variability), Estimate ([8]; final PopPK model, exponential error model): 0.0662
ALAG1 (absorption lag time), Estimate [8, 13]: 0.437 h
Ka (first-order absorption rate constant), Estimate [8, 13]: 3.43 h⁻¹
CLWGT (covariate for effect of body weight on CL/F), Estimate ([8]; final PopPK model, power function exponent, centered at 60.6 kg): 0.584
CLEGFR (covariate for effect of eGFR on CL/F), Estimate ([8]; final PopPK model, power function exponent, centered at 98.6 mL/min/1.73 m^2): 0.324
Vd/F ([8]; human, plasma, oral): 19.4 L
CLss/F (apparent total body clearance at steady state) [9, 14]: 8.27 ± 2.00 L/h
Dose‐normalized AUCτ,ss [9, 14]: 128 ± 32 ng·h/mL/mg
Dose‐normalized C max,ss [9, 14]: 30.2 ± 10.6 ng/mL/mg
CL/F adjusted by body weight (post hoc estimate), males vs females ([9]; children or adults, Figure S2): no clear difference
CLss/F (apparent total body clearance at steady state) [9, 15]: 4.28 ± 1.20 L/h
Dose‐normalized AUCτ,ss [9, 15]: 251 ± 72 ng·h/mL/mg
Dose‐normalized C max,ss [9, 15]: 42.7 ± 7.6 ng/mL/mg
CLss/F relative to the adult population [9, 16]: 0.52 fold
Dose‐normalized AUCτ,ss relative to the adult population [9, 16]: 1.96 fold
Dose‐normalized C max,ss relative to the adult population [9, 16]: 1.41 fold
CLss/F relative to the adult population [9, 17]: 0.80 fold
Dose‐normalized AUCτ,ss relative to the adult population [9, 17]: 1.38 fold
Dose‐normalized C max,ss relative to the adult population [9, 17]: 1.18 fold
CLss/F (apparent total body clearance at steady state) [9, 18]: 6.59 ± 2.45 L/h
Dose‐normalized AUCτ,ss [9, 18]: 176 ± 75 ng·h/mL/mg
Dose‐normalized C max,ss [9, 18]: 35.7 ± 10.4 ng/mL/mg
